Results as given in publication PMC6039301 (Journal of medicinal chemistry, 2017).
Entries after “also recorded” stand apart in the source; their conditions may differ.

What was measured:
[1] = system: ER-positive MCF-7 breast cancer cells; assay: Cell proliferation assay; format: cell-based; conditions: for IC50: Homo sapiens, MCF7, read-out: IC50 antiproliferative activity; for Cell proliferation (CP), percent of vehicle control (antiproliferative efficacy): MCF-7, 3 μM, 6 days, maximum suppression ca. 20%
[2] = system: ERα levels in MCF-7 breast cancer cells; assay: In-cell western assay for ERα level; format: cell-based; conditions: MCF-7, 3 μM, 24 h
Outline: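 MCF-7 cells seeded at 3000 cells/well, exposed to test compound at a single 3 μM concentration for 24 h. Cells fixed in 4% formaldehyde, permeabilized with 0.1% Triton X-100, blocked, then probed overnight at 4 °C with rabbit anti-ERα (HC-20). IRDye 800 secondary and Cell Tag 700 were used, with ERα signal normalized to Cell Tag. Reported as percent of vehicle; mean of ≥3 independent experiments.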

ERα levels = assay: Western blot analysis of ERα; format: cell-based; conditions: 3×10^−6 M, 24 h (Figure 6B)
Outline: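 Cells treated 24 h with test compound at 3×10−10, 3×10−8 or 3×10−6 M; E2 (1×10−8 M) and tamoxifen (3×10−6 M) were reference treatments. Whole-cell extracts made with protease and phosphatase inhibitors, separated on 10% SDS-PAGE and transferred to nitrocellulose. Probed for ERα (F10 antibody) and β-actin. Band levels expressed as percent of vehicle.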

[3] = molecular target: T1, full-length human estrogen receptor alpha (ERα) (Homo sapiens, UniProt P03372); conditions: cited from earlier work
T1 sequence (P03372 1-595): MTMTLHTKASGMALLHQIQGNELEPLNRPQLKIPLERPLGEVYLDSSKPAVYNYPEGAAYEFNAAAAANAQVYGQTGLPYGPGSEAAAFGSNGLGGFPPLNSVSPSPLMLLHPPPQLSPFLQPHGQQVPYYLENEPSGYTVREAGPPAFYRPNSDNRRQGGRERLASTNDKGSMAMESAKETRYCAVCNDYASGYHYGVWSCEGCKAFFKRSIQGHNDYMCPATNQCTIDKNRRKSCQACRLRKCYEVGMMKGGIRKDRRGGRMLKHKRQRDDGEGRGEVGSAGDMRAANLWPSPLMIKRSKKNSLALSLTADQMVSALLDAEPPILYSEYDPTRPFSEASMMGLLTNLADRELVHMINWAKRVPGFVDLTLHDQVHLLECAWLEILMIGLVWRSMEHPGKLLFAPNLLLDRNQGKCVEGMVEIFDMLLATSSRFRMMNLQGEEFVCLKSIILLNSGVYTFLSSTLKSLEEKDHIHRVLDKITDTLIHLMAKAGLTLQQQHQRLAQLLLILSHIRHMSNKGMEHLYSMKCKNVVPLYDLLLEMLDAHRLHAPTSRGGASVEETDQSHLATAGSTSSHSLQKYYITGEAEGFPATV

Compound	ERα level, percent of vehicle control (ERα downregulating efficacy) [2]	Cell proliferation (CP), percent of vehicle control (antiproliferative efficacy) [1]	further results
O=C(O)/C=C/c1ccc(C(=C2C3CC4CC(C3)CC2C4)c2ccc(O)cc2)cc1 [Compound 5, (E)-3-(4-(((1r,3r,5R,7S)-Adamantan-2-ylidene)(4-hydroxyphenyl)methyl)phenyl)acrylic acid]			IC50 [1]: 31 nM
CCCCCC(=O)/C=C/c1ccc(C(=C2C3CC4CC(C3)CC2C4)c2ccc(O)cc2)cc1 [Compound 6, (E)-1-(4-(((1r,3r,5R,7S)-Adamantan-2-ylidene)(4-hydroxyphenyl)methyl)phenyl)oct-1-en-3-one]	some efficacy	some efficacy	
COC(=O)/C=C/c1ccc(C(=C2C3CC4CC(C3)CC2C4)c2ccc(O)cc2)cc1 [Compound 7, Methyl (E)-3-(4-(((1r,3r,5R,7S)-Adamantan-2-ylidene)(4-hydroxyphenyl)methyl)phenyl) acrylate]		no anti-proliferative activity	
CCCCOC(=O)/C=C/c1ccc(C(=C2C3CC4CC(C3)CC2C4)c2ccc(O)cc2)cc1 [Compound 9, Butyl (E)-3-(4-(((1r,3r,5R,7S)-Adamantan-2-ylidene)(4-hydroxyphenyl)methyl)phenyl) acrylate]	good to very good		
CC(C)CCCCCOC(=O)/C=C/c1ccc(C(=C2C3CC4CC(C3)CC2C4)c2ccc(O)cc2)cc1 [Compound 10, 6-Methylheptyl (E)-3-(4-(((1r,3r,5R,7S)-Adamantan-2-ylidene)(4-hydroxyphenyl)methyl)phenyl)acrylate]	good to very good	no anti-proliferative activity	
O=C(/C=C/c1ccc(C(=C2C3CC4CC(C3)CC2C4)c2ccc(O)cc2)cc1)OCCCCO [Compound 13, 4-Hydroxybutyl (E)-3-(4-(((1r,3r,5R,7S)-Adamantan-2-ylidene)(4-hydroxyphenyl)methyl)phenyl)acrylate]	good to very good		
N#C/C=C/c1ccc(C(=C2C3CC4CC(C3)CC2C4)c2ccc(O)cc2)cc1 [Compound 14, (E)-3-(4-(((1r,3r,5R,7S)-Adamantan-2-ylidene)(4-hydroxyphenyl)methyl)phenyl) acrylonitrile]	very effective	matching that of vehicle control; also recorded: no anti-proliferative activity	
CCCNS(=O)(=O)/C=C/c1ccc(C(=C2C3CC4CC(C3)CC2C4)c2ccc(O)cc2)cc1 [Compound 15, (E)-2-(4-(((1r,3r,5R,7S)-Adamantan-2-ylidene)(4-hydroxyphenyl)methyl)phenyl)-N-propylethene-1-sulfonamide]	only modest	only modest	
NC(=O)/C=C/c1ccc(C(=C2C3CC4CC(C3)CC2C4)c2ccc(O)cc2)cc1 [Compound 16, (E)-3-(4-(((1r,3r,5R,7S)-Adamantan-2-ylidene)(4-hydroxyphenyl)methyl)phenyl)acrylamide]	Least good	Least good	
CCCCNC(=O)/C=C/c1ccc(C(=C2C3CC4CC(C3)CC2C4)c2ccc(O)cc2)cc1 [Compound 18, (E)-3-(4-(((1r,3r,5R,7S)-Adamantan-2-ylidene)(4-hydroxyphenyl)methyl)phenyl)-N-butylacrylamide]	good efficacies	good efficacies	
O=C(/C=C/c1ccc(C(=C2C3CC4CC(C3)CC2C4)c2ccc(O)cc2)cc1)NCCO [Compound 20, (E)-3-(4-(((1r,3r,5R,7S)-Adamantan-2-ylidene)(4-hydroxyphenyl)methyl)phenyl)-N-(2-hydroxyethyl)acrylamide]	impressive efficacies	impressive efficacies	IC50 [1]: 2.4 nM
O=C(/C=C/c1ccc(C(=C2C3CC4CC(C3)CC2C4)c2ccc(O)cc2)cc1)NCCCO [Compound 21, (E)-3-(4-(((1r,3r,5R,7S)-Adamantan-2-ylidene)(4-hydroxyphenyl)methyl)phenyl)-N-(3-hydroxypropyl)acrylamide]	good and similar to that of the parent 5; also recorded: comparable to that of fulvestrant	equivalent to that of the parent acid 5; also recorded: comparable to that of fulvestrant	IC50 [1]: 1.9 nM
O=C(/C=C/c1ccc(C(=C2C3CC4CC(C3)CC2C4)c2ccc(O)cc2)cc1)NCCCCCO [Compound 23, (E)-3-(4-(((1r,3r,5R,7S)-Adamantan-2-ylidene)(4-hydroxyphenyl)methyl)phenyl)-N-(5-hydroxypentyl)acrylamide]	good and similar to that of the parent 5	equivalent to that of the parent acid 5	IC50 [1]: 10 nM
NCCNC(=O)/C=C/c1ccc(C(=C2C3CC4CC(C3)CC2C4)c2ccc(O)cc2)cc1 [Compound 24, (E)-3-(4-(((1r,3r,5R,7S)-Adamantan-2-ylidene)(4-hydroxyphenyl)methyl)phenyl)-N-(2-aminoethyl)acrylamide]			IC50 [1]: 10 nM
NCCCNC(=O)/C=C/c1ccc(C(=C2C3CC4CC(C3)CC2C4)c2ccc(O)cc2)cc1 [Compound 25, (E)-3-(4-(((1r,3r,5R,7S)-Adamantan-2-ylidene)(4-hydroxyphenyl)methyl)phenyl)-N-(3-aminopropyl)acrylamide]	good		
NCCCCNC(=O)/C=C/c1ccc(C(=C2C3CC4CC(C3)CC2C4)c2ccc(O)cc2)cc1 [Compound 26, (E)-3-(4-(((1r,3r,5R,7S)-Adamantan-2-ylidene)(4-hydroxyphenyl)methyl)phenyl)-N-(4-aminobutyl)acrylamide]	good		
O=C(/C=C/c1ccc(C(=C2C3CC4CC(C3)CC2C4)c2ccc(O)cc2)cc1)NCC(F)(F)F [Compound 28, (E)-3-(4-(((1r,3r,5R,7S)-Adamantan-2-ylidene)(4-hydroxyphenyl)methyl)phenyl)-N-(2,2,2-trifluoroethyl)acrylamide]	Least good	Least good	
CCCCN(C)C(=O)/C=C/c1ccc(C(=C2C3CC4CC(C3)CC2C4)c2ccc(O)cc2)cc1 [Compound 29, (E)-3-(4-(((1r,3r,5R,7S)-Adamantan-2-ylidene)(4-hydroxyphenyl)methyl)phenyl)-N-butyl-N-methylacrylamide]	very poor efficacies	very poor efficacies	
O=C(/C=C/c1ccc(C(=C2C3CC4CC(C3)CC2C4)c2ccc(O)cc2)cc1)N(CCO)CCO [Compound 31, (E)-3-(4-(((1r,3r,5R,7S)-Adamantan-2-ylidene)(4-hydroxyphenyl)methyl)phenyl)-N,N-bis(2-hydroxyethyl)acrylamide]	relatively unimpressive	relatively unimpressive	
C[C@]12CC[C@@H]3c4ccc(O)cc4C[C@@H](CCCCCCCCC[S+]([O-])CCCC(F)(F)C(F)(F)F)[C@H]3[C@@H]1CC[C@@H]2O (some centres unmarked) [Fulvestrant, fulvestrant, reference compound]	20%		
CC/C(=C(\c1ccc(O)cc1)c1ccc(OCCN(C)C)cc1)c1ccccc1 [hydroxytamoxifen, 4-hydroxytamoxifen]			effect on cellular ERα level (Western blot) (ERα levels): upregulate ERα levels
Oc1ccc(C(=C2C3CC4CC(C3)CC2C4)c2ccc(O)cc2)cc1 [parent bisphenolic adamantyl-core]			binding affinity for ERα, fold higher than that of estradiol (E2) [3]: ca. 3 fold; Ki ([3]; read-out: Ki for ERα, corresponds to the affinity relative to E2): 0.07 nM
